An excerpt weighted towards active compounds, which were near 2% of everything screened.
Rpn11 block: inhibitors of human proteasome Rpn11 | human 26S proteasome, Ub4-pepOG fluorescence polarization; 20S core pre-blocked with epoxomicin | inhibition, % at 20 µM | 360,000 compounds, 0.59% hits;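 active = inhibition at 20 µM, scaled to each plate's controls, above about 33%, limit read from the data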
HNF4A DNA FP: change in binding of human HNF4 alpha to DNA | activity change, % at 10 µM | P41235 | HNF4a-FITC DNA binding, fluorescence polarization, 1 h | 360,000 compounds, 0.3% hits | AID 1224865; in the data active = activity change above about 30%, passing the limit was not always enough
Target sequence (P41235 whole entry, looked up): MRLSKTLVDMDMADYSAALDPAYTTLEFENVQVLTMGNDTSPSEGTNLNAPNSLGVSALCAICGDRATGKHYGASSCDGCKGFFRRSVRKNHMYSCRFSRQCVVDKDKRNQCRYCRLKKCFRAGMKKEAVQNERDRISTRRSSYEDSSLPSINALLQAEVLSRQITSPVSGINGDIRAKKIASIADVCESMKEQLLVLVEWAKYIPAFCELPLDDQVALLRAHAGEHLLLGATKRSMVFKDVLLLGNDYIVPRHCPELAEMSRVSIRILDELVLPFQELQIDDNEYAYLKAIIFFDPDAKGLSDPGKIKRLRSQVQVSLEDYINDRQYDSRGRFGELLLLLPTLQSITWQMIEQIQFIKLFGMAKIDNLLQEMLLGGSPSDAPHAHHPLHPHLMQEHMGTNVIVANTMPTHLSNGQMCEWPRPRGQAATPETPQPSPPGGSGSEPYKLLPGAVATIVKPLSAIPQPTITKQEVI
ATG4B inh: ATG4B (human) cysteine protease inhibition | ATG4B cleavage of LC3-PLA2, NBD-HPC fluorescence, 1 h | inhibition, % at 8.33 µM | 340,000 compounds, 0.51% hits | AID 504462; in the data active = inhibition above about 40%
TPT1 inhibitor: inhibitors of Candida albicans tRNA 2'-phosphotransferase TPT1 | recombinant caTPT1, FP RNA substrate dephosphorylation | inhibition, % at 5 µM | 300,000 compounds, 0.81% hits | AID 1962;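 active = inhibition above the mean of all tested compounds plus 3 SD, set per screening campaign, cut at about 24% in these data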;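 also: plate controls were DMSO alone for no effect and ferristatin control at 100 nM for full effect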
CSN deneddyl inh: CSN deneddylation inhibition | Purified CSN, SCF-Nedd8-OG deneddylation, fluorescence polarization | 360,000 compounds, 0.38% hits | inhibition, % at 12.5 µM | Q92905;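 active = pattern-corrected inhibition above about 35%, with an unprinted fluorescence ratio check between 0.5 and 1.5, limit read from the data, passing the limit was not always enough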;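 also: 0% = enzyme with substrate and 100% = substrate without enzyme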
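Assay system: purified human Csn5 enzyme expressed in HEK293T cells; Input: 0.24 nM Csn5 enzyme, final concentration; Reagent: 10 nM SCFSkp2-Nedd8OG; Compound dosing: 12.5 µM single point; Times: reaction 90 min, room temperature; Technique: fluorescence polarization readout.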
SENP1 FRET inh: blocks the human SENP1 SUMO protease catalytic domain; inhibition, % at 10 µM; AID 624204; 360,000 compounds, 0.21% hits; Q9P0U3; recombinant SENP1 catalytic domain, CyPet-SUMO1-YPet FRET cleavage;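 active = inhibition at least 30% at 10 µM, raw YFP signal under a set limit, fluorescence ratio 0.5 to 1.5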;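 also: 0% = enzyme with DMSO and 100% = no enzyme wells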
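Test system: human SENP1 catalytic domain; medium: Tris pH 8 buffer plus EDTA, NaCl, BME, BSA, NP40, catalase; incubation: 50 min reaction at room temperature; technique: FRET, CFP and YFP emission; controls: no-enzyme low control and enzyme-plus-DMSO high control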
An asterisk follows results filed as active.

CCOCCn1c(=O)c2c(nc3n2CC(C)CN3CCc2ccccc2)n(C)c1=O (stereo not given) was read as Rpn11 block 0.8, HNF4A DNA FP -5.4, ATG4B inh 7.1, TPT1 inhibitor 1.0, CSN deneddyl inh -2.4 and SENP1 FRET inh 3.0.
Screening COc1cccc(/C=C2\SC(=S)N(C(Cc3ccccc3)C(=O)O)C2=O)c1 (stereo not given) returned Rpn11 block -7.2, HNF4A DNA FP 54.4*, ATG4B inh 13.6, TPT1 inhibitor -1.0, CSN deneddyl inh -1.2 and SENP1 FRET inh 0.0.
Screening C#CCOCCOCCOCCNc1nc(N2CCN(C(=O)CCCCCCCCCCNC(=O)[C@H](CCCCN)n3cc(C[C@@H](C)CC)nn3)CC2)nc(N2CCN(C(=O)CCCCCCCCCCNC(=O)[C@@H]([C@H](C)O)n3cc(C)nn3)CC2)n1 returned Rpn11 block 38.1, HNF4A DNA FP 65.0*, ATG4B inh 52.8*, TPT1 inhibitor -0.6, CSN deneddyl inh 66.1* and SENP1 FRET inh -0.1.
`N=c1c2c(n(Cc3ccc(F)cc3)c3c1CCC3)CCCC2` gave Rpn11 block -0.2, HNF4A DNA FP -3.2, ATG4B inh -3.8, TPT1 inhibitor -0.4, CSN deneddyl inh 6.4 and SENP1 FRET inh -0.5.
COc1ccc(N2C(=O)[C@@H]3[C@H](C2=O)[C@H]2c4ccccc4C=CN2[C@@H]3C(=O)Nc2ccccc2)cc1 was read as HNF4A DNA FP 100.9, ATG4B inh -12.8, TPT1 inhibitor 102.3*, CSN deneddyl inh -68.1 and SENP1 FRET inh -26.1.
For COc1ccc2cc1Oc1ccc(cc1)CC1c3c(cc(OC)c4c3Oc3cc5c(cc3O4)CCNC5C2)CCN1C (stereo not given) the results were Rpn11 block 5.1, HNF4A DNA FP 99.7*, ATG4B inh -6.2, TPT1 inhibitor -1.1, CSN deneddyl inh 3.7 and SENP1 FRET inh 1.1.
Screening Cc1cccc(-n2nc3c(c2NC(=O)c2ccco2)CSC3)c1C returned Rpn11 block 27.7, HNF4A DNA FP -19.7, ATG4B inh 31.1, TPT1 inhibitor 2.6, CSN deneddyl inh 36.4* and SENP1 FRET inh -1.7.
`CCCCN1/C(=C/c2cccc[n+]2C)Sc2cc(NC(C)=O)ccc21` gave Rpn11 block 6.3, HNF4A DNA FP 4.5, ATG4B inh -8.4, TPT1 inhibitor 5.0, CSN deneddyl inh 5.5 and SENP1 FRET inh 1.4.
`CC(C(=O)NCC1CCCCC1)N1CCN(S(=O)(=O)c2cccs2)CC1` (stereo not given) gave Rpn11 block 4.7, HNF4A DNA FP -2.2, ATG4B inh -0.5, CSN deneddyl inh -4.4 and SENP1 FRET inh -2.5.
Screening CC(=O)Nc1ccc(C(=O)CSc2nnc(-c3ccccc3F)n2CCc2ccccc2)cc1 returned Rpn11 block 9.7, HNF4A DNA FP 9.6, ATG4B inh -9.3, CSN deneddyl inh 11.8 and SENP1 FRET inh -3.2.
For Cc1ccc(S(=O)(=O)c2c(N)n(CCCO)c3nc4ccccc4nc23)cc1 the results were Rpn11 block -6.5, HNF4A DNA FP 0.9, ATG4B inh -6.4, TPT1 inhibitor -5.3, CSN deneddyl inh 40.7* and SENP1 FRET inh -58.4.
Cc1ccc(/C=C2\Oc3c(ccc(O)c3CN3CCN(CCO)CC3)C2=O)cc1 was read as Rpn11 block -10.7, HNF4A DNA FP 1.1, ATG4B inh -2.5, TPT1 inhibitor 1.2, CSN deneddyl inh 2.9 and SENP1 FRET inh -28.6.
CN(C(=S)NC(=O)c1ccccc1)C1CCCCC1 was read as Rpn11 block -9.2, HNF4A DNA FP 0.3, ATG4B inh 1.2, TPT1 inhibitor 0.2, CSN deneddyl inh 46.2* and SENP1 FRET inh 0.0.
For CC(OC(=O)CC(C)c1ccccc1)C(=O)Nc1ccc(Cl)cn1 (stereo not given) the results were Rpn11 block -0.9, HNF4A DNA FP -1.2, ATG4B inh -5.5, CSN deneddyl inh 43.2* and SENP1 FRET inh 3.2.
For CC1=C(C(=O)N2CCCCCC2)CC(CC(=O)NC2CCCCC2)C(=O)N1Cc1ccccc1 (stereo not given) the results were Rpn11 block 12.3, HNF4A DNA FP -3.9, CSN deneddyl inh 116.7* and SENP1 FRET inh 2.8.
COc1ccc(C(CC(=O)N2CCCC2)c2c(OC)cc(OC)c3c(-c4ccccc4)cc(=O)oc23)cc1 (stereo not given) was read as Rpn11 block 22.0, HNF4A DNA FP -11.3, ATG4B inh -8.2, TPT1 inhibitor 1.7, CSN deneddyl inh 36.3* and SENP1 FRET inh -1.3.
Cc1cc(C)c[n+](-c2[nH]c(=O)sc2/C=N/NC([S-])=Nc2ccccc2)c1 was read as Rpn11 block -131.9, HNF4A DNA FP -46.0, ATG4B inh -2.0, TPT1 inhibitor -41.1, CSN deneddyl inh -40.9 and SENP1 FRET inh 33.1*.
Oc1c(CN2CCc3ccccc3C2)cc(Cl)c2cccnc12 was read as Rpn11 block 38.8*, HNF4A DNA FP -1.6, ATG4B inh 33.0, TPT1 inhibitor -1.9, CSN deneddyl inh -1.7 and SENP1 FRET inh -34.9.
For COCCNC(=O)CCc1nnc(Cc2ccc(-c3ccccc3)cc2)o1 the results were Rpn11 block -1.5, HNF4A DNA FP -0.1, ATG4B inh -1.3, TPT1 inhibitor 0.2, CSN deneddyl inh 114.9* and SENP1 FRET inh 0.6.
For Cc1cccc(C)c1NC(=O)CSc1nnc(C)n1CC1CCCO1 (stereo not given) the results were Rpn11 block 0.0, HNF4A DNA FP 115.2*, ATG4B inh -13.2, TPT1 inhibitor -4.7, CSN deneddyl inh 0.2 and SENP1 FRET inh 1.2.
O=C1NC[C@H](c2ccccc2)N(CCC23CC4CC(CC(C4)C2)C3)C1=O was read as Rpn11 block 0.1, HNF4A DNA FP 5.1, ATG4B inh 0.3, TPT1 inhibitor -0.2, CSN deneddyl inh 74.4* and SENP1 FRET inh 0.2.
For O=C(N/N=C/c1cccnc1)c1cc2c(ccc3ccccc32)o1 the results were Rpn11 block 12.2, HNF4A DNA FP 0.8, ATG4B inh -15.2, TPT1 inhibitor -7.8, CSN deneddyl inh 55.2* and SENP1 FRET inh 1.0.
`Cc1ccccc1C1=C/C(=C(\SS/C(C(=O)c2ccc(OCC(=O)O)c(Cl)c2Cl)=C2\C=C(c3ccccc3C)SS2)C(=O)c2ccc(OCC(=O)O)c(Cl)c2Cl)SS1` gave Rpn11 block 9.0, HNF4A DNA FP -28.8, ATG4B inh 28.4, CSN deneddyl inh 29.4 and SENP1 FRET inh 5.6.

High-throughput results: PubChem, several laboratories
